# Results published in paper PMC3931004 (The Biochemical journal, 2013).
# Legend:
# PBD1 of PPIP5K1 = target: T1, PBD1 of PPIP5K1 (Homo sapiens, UniProt Q6PFW1); experiment: SPR ligand competition: PBD1 binding to vesicular PtdIns; details: for fold lower affinity for PBD1 than InsP6 and 5-InsP7: from IC50 values
# T1 sequence (Q6PFW1 382-917): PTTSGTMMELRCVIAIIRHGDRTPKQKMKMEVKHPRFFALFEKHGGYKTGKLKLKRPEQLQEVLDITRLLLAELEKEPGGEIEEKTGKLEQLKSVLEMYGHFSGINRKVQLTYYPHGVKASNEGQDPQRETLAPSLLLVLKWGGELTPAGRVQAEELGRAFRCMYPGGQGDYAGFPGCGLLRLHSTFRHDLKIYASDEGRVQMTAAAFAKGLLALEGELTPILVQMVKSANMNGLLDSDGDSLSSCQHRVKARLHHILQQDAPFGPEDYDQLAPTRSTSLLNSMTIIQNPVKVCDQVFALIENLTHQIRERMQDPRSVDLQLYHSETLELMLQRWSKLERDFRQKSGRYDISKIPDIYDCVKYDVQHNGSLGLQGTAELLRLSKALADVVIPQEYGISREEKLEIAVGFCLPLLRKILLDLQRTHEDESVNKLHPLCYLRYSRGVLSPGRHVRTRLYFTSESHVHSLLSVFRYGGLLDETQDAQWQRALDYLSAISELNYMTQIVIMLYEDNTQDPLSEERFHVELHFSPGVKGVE
# [1] = target: Akt^PH (human recombinant AKT1) (Homo sapiens, UniProt P31749); experiment: SPR ligand competition: Akt binding to vesicular PtdIns
# Chain of Akt^PH (human recombinant AKT1) (P31749 5-108 limits assumed): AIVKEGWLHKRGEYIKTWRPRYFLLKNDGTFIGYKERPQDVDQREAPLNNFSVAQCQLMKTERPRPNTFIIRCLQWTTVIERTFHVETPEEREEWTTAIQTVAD
# SIN1^PH = SIN1^PH (Homo sapiens, UniProt Q9BPZ7); experiment: SPR ligand competition: SIN1^PH binding to vesicular PtdIns
# Chain of SIN1^PH (Q9BPZ7 358-522): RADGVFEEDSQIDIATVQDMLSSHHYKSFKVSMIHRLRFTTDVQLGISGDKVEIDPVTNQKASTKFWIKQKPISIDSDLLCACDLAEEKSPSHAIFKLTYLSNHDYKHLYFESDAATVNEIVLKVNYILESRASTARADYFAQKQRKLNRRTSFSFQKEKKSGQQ
# NIH 3T3 cells = experiment: [3H]inositol lipid and inositol phosphate levels in NIH 3T3 cells by HPLC; assay type: cell-based
# Summary of the method: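 NIH 3T3 cells in DMEM with 10 % FBS and 1 mM pyruvate (37 °C, 5 % CO2), [3H]inositol-labelled, serum-starved 3 h in Hepes-buffered saline-glucose medium pH 7.4. Treatment: vehicle or PDGF for 5 min, or fresh medium with or without 0.2 M sorbitol. Reactions quenched; lipids or inositol phosphates extracted and quantified by HPLC as % of total. PDGF data: mean ± S.E.M., three experiments.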
# mouse embryo fibroblasts = details: 5 min stimulation with IGF-1, serum starved overnight; cited from earlier work
# GRP1^PH = target: T2, GRP1^PH (Mus musculus, UniProt O08967); experiment: SPR ligand competition: GRP1^PH association with PtdIns; assay type: binding; details: Supplementary Figure S2
# T2 sequence (O08967 261-387 limits assumed): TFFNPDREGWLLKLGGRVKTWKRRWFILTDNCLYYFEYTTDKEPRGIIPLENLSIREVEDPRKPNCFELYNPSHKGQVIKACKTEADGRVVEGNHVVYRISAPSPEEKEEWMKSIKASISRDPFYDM
# Summary of the method: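 GRP1 PH domain expressed in E. coli BL21(DE3) at 37 °C in ampicillin LB, induced overnight at 25 °C with 1 mM IPTG at D600 0.6, lysed in imidazole-containing Hepes pH 8 buffer. SPR: protein injected at 5 μl/min over immobilized PtdIns(3,4,5)P3-containing lipid vesicles in 100 mM KCl, 10 mM NaH2PO4, 1 mM MgCl2, 25 mM Hepes pH 7.2. Signal corrected against control vesicles lacking the phosphoinositide.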
# [2] = 30 min hyperosmotic stress, 0.2 M sorbitol
Compound,IC50 (PBD1 of PPIP5K1),IC50 [1],IC50 (SIN1^PH),further results
O=P(O)(O)O[C@H]1[C@H](OP(=O)(O)O)[C@@H](OP(=O)(O)O)[C@H](OP(=O)(O)O)[C@@H](OP(=O)(O)O)[C@H]1OP(=O)(O)O [InsP6],7 µM,14 µM,6 µM,
"O=P(O)(O)O[C@@H]1[C@@H](OP(=O)(O)O)[C@H](OP(=O)(O)OP(=O)(O)O)[C@@H](OP(=O)(O)O)[C@H](OP(=O)(O)OP(=O)(O)O)[C@@H]1OP(=O)(O)O [InsP8, bis-diphosphoinositol tetrakisphosphate]",32 µM,> 50 µM,> 100 µM,fold lower affinity for PBD1 than InsP6 and 5-InsP7 (PBD1 of PPIP5K1): 6–7 fold
OC[C@@H](O)[C@@H](O)[C@H](O)[C@@H](O)CO [sorbitol],,,,"elevation of PtdIns(3,4,5)P3 levels (NIH 3T3 cells; [2]): 4.5 fold; increase in InsP8 concentration (NIH 3T3 cells; [2]): 4.5 fold"
PDGF,,,,"increase in levels of PtdIns(3,4,5)P3 (NIH 3T3 cells; 5 min stimulation with 50 ng/ml PDGF, 3 h serum starved): 2 fold"
IGF-1: insulin-like growth factor 1,,,,increase in levels of InsP6 and InsP7 (mouse embryo fibroblasts): 2 fold
O=P(O)(O)O[C@@H]1[C@@H](OP(=O)(O)O)[C@@H](OP(=O)(O)O)[C@@H](OP(=O)(O)OP(=O)(O)O)[C@H](OP(=O)(O)O)[C@H]1OP(=O)(O)O [1-InsP7],43 µM,45 µM,> 100 µM,fold lower affinity for PBD1 than InsP6 and 5-InsP7 (PBD1 of PPIP5K1): 6–7 fold
O=P(O)(O)O[C@H]1[C@@H](OP(=O)(O)O)[C@H](OP(=O)(O)O)[C@@H](OP(=O)(O)OP(=O)(O)O)[C@H](OP(=O)(O)O)[C@H]1OP(=O)(O)O [5-InsP7],5 µM,7 µM,3.7 µM,"inhibition of GRP1^PH association with PtdIns(3,4,5)P3, relative potency (GRP1^PH): only marginally more potent than InsP6"
